Holding throughout (format): functional
Test [1] deals with Micrococcus luteus. The test can be described thus: Antibacterial activity against Micrococcus luteus assessed as growth inhibition at 50 ug/disc after 24 hrs by disc diffusion method. Particulars: for zone of inhibition at 50 µg/disc: read-out: DIZ. In a few lines: (§1)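 Disc diffusion: 100 µL of each bacterial culture (10^6 CFU/mL), grown 18 h in nutrient broth, spread onto meat peptone agar in Petri dishes. Compound-loaded discs applied. Plates incubated 24 h at 37 °C. Inhibition zone diameter measured in mm. Treatments replicated 3-5 times, reported as mean ± S.E.M.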

The test system of test [2] is Enterococcus faecalis. The experiment in a line: Antibacterial activity against Enterococcus faecalis assessed as growth inhibition at 50 ug/disc after 24 hrs by disc diffusion method. To be noted: for zone of inhibition at 50 µg/disc: read-out: DIZ. In a few lines: as §1
Test [3] concerns Staphylococcus aureus. The experiment in a line: Antibacterial activity against Staphylococcus aureus assessed as growth inhibition at 50 ug/disc after 24 hrs by disc diffusion method. To be noted: for zone of inhibition at 50 µg/disc: read-out: DIZ. In a few lines:
as §1

In test [4] the test system is Staphylococcus epidermidis. The test can be described thus: Antibacterial activity against Staphylococcus epidermidis assessed as growth inhibition at 50 ug/disc after 24 hrs by disc diffusion method. To be noted: for zone of inhibition at 50 µg/disc: read-out: DIZ. The method in brief: as §1
Test [5] has as its system Staphylococcus aureus. The experiment in a line: Antibacterial activity against Staphylococcus aureus assessed as growth inhibition at 500 ug/disc after 24 hrs by disc diffusion method. Particulars: for zone of inhibition at 500 µg/disc: read-out: DIZ. In a few lines: (§2)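 Disc diffusion: 100 µL inoculum (10^6 CFU/mL, grown 18 h in nutrient broth) spread on meat peptone agar plates; discs applied and incubated 24 h at 37 °C. Inhibition zone diameters measured in mm; 3-5 replicates, mean ± S.E.M.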

Test [6] relates to Staphylococcus epidermidis. The test can be described thus: Antibacterial activity against Staphylococcus epidermidis assessed as growth inhibition at 5 ug/disc after 24 hrs by disc diffusion method. Particulars: read-out: DIZ. In a few lines: as §2
Test [7] concerns Enterococcus faecalis. The test can be described thus: Antibacterial activity against Enterococcus faecalis assessed as growth inhibition at 5 ug/disc after 24 hrs by disc diffusion method. Particulars: read-out: DIZ. In a few lines: as §2
Test [8] deals with Micrococcus luteus. The experiment in a line: Antibacterial activity against Micrococcus luteus assessed as growth inhibition at 5 ug/disc after 24 hrs by disc diffusion method. To be noted: read-out: DIZ. The method in brief:
as §2

In test [9] the test system is Micrococcus luteus. The test can be described thus: Antibacterial activity against Micrococcus luteus assessed as growth inhibition at 500 ug/disc after 24 hrs by disc diffusion method. In a few lines:
as §1

Test [10] concerns Enterococcus faecalis. The test can be described thus: Antibacterial activity against Enterococcus faecalis assessed as growth inhibition at 500 ug/disc after 24 hrs by disc diffusion method. Particulars: read-out: DIZ. In a few lines: as §1
Test [11] relates to Staphylococcus epidermidis. The experiment in a line: Antibacterial activity against Staphylococcus epidermidis assessed as growth inhibition at 500 ug/disc after 24 hrs by disc diffusion method. To be noted: for zone of inhibition at 500 µg/disc: read-out: DIZ. In a few lines: as §1
Test [12] deals with Staphylococcus aureus. The test can be described thus: Antibacterial activity against Staphylococcus aureus assessed as growth inhibition at 5 ug/disc after 24 hrs by disc diffusion method. To be noted: read-out: DIZ. The method in brief:
as §1

Test [13] has as its system Micrococcus luteus. The test can be described thus: Antibacterial activity against Micrococcus luteus assessed as growth inhibition at 25 ug/disc after 24 hrs by disc diffusion method. To be noted: read-out: DIZ. The method in brief: as §1
Test [14] has as its system Enterococcus faecalis. The test can be described thus: Antibacterial activity against Enterococcus faecalis assessed as growth inhibition at 25 ug/disc after 24 hrs by disc diffusion method. To be noted: read-out: DIZ. The method in brief: as §1
Test [15] has as its system Staphylococcus epidermidis. The test can be described thus: Antibacterial activity against Staphylococcus epidermidis assessed as growth inhibition at 25 ug/disc after 24 hrs by disc diffusion method. To be noted: read-out: DIZ. In a few lines: as §1
Test [16] has as its system Staphylococcus aureus. The experiment in a line: Antibacterial activity against Staphylococcus aureus assessed as growth inhibition at 25 ug/disc after 24 hrs by disc diffusion method. To be noted: read-out: DIZ. In a few lines: as §1

The values that follow come from ChEMBL document CHEMBL3425415, “An antibacterial ortho-quinone diterpenoid and its derivatives from Caryopteris mongolica” (2015).

The source made the active and inactive calls. The calls are words filed in the database; no cut-off is given here.

In the case of `C[C@@H]1C[C@@]12C(=O)OC(=O)C1=C(C(=O)C[C@H]3C(C)(C)CCC[C@]13C)[C@H]2O`, the “growth inhibition (GI)” value (with Micrococcus luteus [1]; in the test on Enterococcus faecalis [2]; in the test on Staphylococcus aureus [3]; in test [4]) was “inactive” each time.
As to `CC1=C(C)[C@@H]2CC(=O)C3=C(C(=O)OC(=O)[C@@]4(C[C@H]4C)[C@@H]3O)[C@@]2(C)CC1`, the “growth inhibition (GI)” value (in the test with Micrococcus luteus [1]; in the test on Enterococcus faecalis [2]; with Staphylococcus aureus [3]; in test [4]) was “inactive” throughout.
`CC(C)c1cc2c(c(O)c1O)[C@@]1(C)CCCC(C)(C)[C@@H]1CC2=O` [DEMETHYLCRYPTOJAPONOL]: the zone of inhibition at 500 µg/disc with Staphylococcus aureus [5] worked out at 15.8 mm. For the same compound, the zone of inhibition at 50 µg/disc in the test on Micrococcus luteus [1] stood at 9 mm; with Enterococcus faecalis [2], 11.3 mm; in the test with Staphylococcus aureus [3], 11.8 mm; in test [4], 13.7 mm. Besides, the zone of inhibition at 5 µg/disc in test [6] stood at 16 mm; with Enterococcus faecalis [7] it was 15.2 mm; in the test on Micrococcus luteus [8], 13.5 mm.
For `CC(C)c1cc2c(c(O)c1O)[C@@]1(C)CCCC(C)(C)[C@@H]1[C@@H](O)C2=O` [6-ALPHA-HYDROXYDEMETHYL-CRYPTOJAPONOL], the zone of inhibition at 500 µg/disc in the test with Staphylococcus aureus [5] was found to be 22.5 mm. Also, the zone of inhibition at 50 µg/disc with Micrococcus luteus [1] was determined as 9.1 mm; in the test on Enterococcus faecalis [2], 13.8 mm; in the test on Staphylococcus aureus [3], 11 mm; in test [4], 11.5 mm. In addition, the results for the zone of inhibition at 5 µg/disc (in [6]; in the test with Enterococcus faecalis [7]; in the test with Micrococcus luteus [8]) were 21.2 mm, 20.2 mm and 17.7 mm, respectively.
In the case of `CC(C)c1cc2c(c(O)c1O)[C@@]1(C)CCCC(C)(C)C1=C(O)C2=O` [14-DEOXYCOLEON U], the zone of inhibition at 500 µg/disc in the test with Micrococcus luteus [9] (read-out: DIZ) was 14.8 mm; in the test on Staphylococcus aureus [5] it was 17.8 mm; in the test on Enterococcus faecalis [10] it was 16.8 mm; in test [11], 18.2 mm. Further, the zone of inhibition at 50 µg/disc turned out to be 9 mm with Micrococcus luteus [1], 10.5 mm with Enterococcus faecalis [2], 10.2 mm in the test on Staphylococcus aureus [3] and 10.2 mm in [4].
On to `NC[C@H]1O[C@H](O[C@H]2[C@H](O)[C@@H](O[C@H]3O[C@H](CO)[C@@H](O)[C@H](N)[C@H]3O)[C@H](N)C[C@@H]2N)[C@H](O)[C@@H](O)[C@@H]1O` [KANAMYCIN], for which the zone of inhibition at 5 µg/disc stood at 20.5 mm in test [6], 16 mm in the test with Micrococcus luteus [8] and 16.3 mm in the test on Staphylococcus aureus [12]. In addition, the zone of inhibition at 50 µg/disc in the test on Enterococcus faecalis [2] was found to be 17.9 mm.
As for `C[C@H]1C[C@]12C(=O)OC(=O)C1=C(C(=O)C[C@H]3C(C)(C)CCC[C@]13C)[C@H]2O`, the “growth inhibition (GI)” value (with Micrococcus luteus [9]; with Staphylococcus aureus [5]; with Micrococcus luteus [1]; with Enterococcus faecalis [2]; in test [11]; with Staphylococcus aureus [3]) was “inactive” in each case. Also, the “growth inhibition (GI)” value in test [4] is “inactive”. For the same compound, in the test on Enterococcus faecalis [10], the zone of inhibition at 500 µg/disc was 9.6 mm.
As for `CC1=C(C)[C@@H]2CC(=O)C3=C(C(=O)C(=O)[C@]4(C[C@@H]4C)[C@@H]3O)[C@@]2(C)CC1`, the values for the zone of inhibition at 500 µg/disc (in the test on Staphylococcus aureus [5]; with Enterococcus faecalis [10]; in test [11]) were 30.6 mm, 28.7 mm and 29.3 mm, respectively. Moreover, the zone of inhibition at 5 µg/disc in test [6] worked out at 15.9 mm; in the test with Enterococcus faecalis [7], 23.2 mm; in the test with Micrococcus luteus [8], 16.3 mm; in the test with Staphylococcus aureus [12] it was 12.9 mm. In addition, the zone of inhibition at 50 µg/disc turned out to be 24 mm in the test on Enterococcus faecalis [2], 22.6 mm in the test with Staphylococcus aureus [3] and 24.1 mm in test [4]. The zone of inhibition at 25 µg/disc in the test with Micrococcus luteus [13] is 27.9 mm; with Enterococcus faecalis [14], 22 mm; in test [15] it was 23.2 mm; in the test on Staphylococcus aureus [16] it was 21.5 mm.
